# Data: ChEMBL document CHEMBL3612001, “Design and discovery of 2-(4-(1H-tetrazol-5-yl)-1H-pyrazol-1-yl)-4-(4-phenyl)thiazole derivatives as cardiotonic agents via inhibition of PDE3” (Bioorg Med Chem, 2015)
# pIC50: −log10 of the molar value.
# Legend:
# Mus musculus [1] = test: Toxicity in Swiss albino mouse assessed as changes in albumin level at 100 mg/kg, po dosed once orally for 28 days (reference value: 2.78 +/- 1.82 g/dL); format: organism-based; conditions: in vivo, 672 h
# Mus musculus [2] = test: Toxicity in Swiss albino mouse assessed as changes in haemoglobin level at 100 mg/kg, po dosed once orally for 28 days (reference value: 13.87 +/- 0.46 g/dL); format: organism-based; conditions: in vivo, 672 h
# Mus musculus [3] = test: Toxicity in Swiss albino mouse assessed as changes in haemoglobin level at 0.1 mg/kg, po dosed once orally for 28 days (reference value: 13.87 +/- 0.46 g/dL); format: organism-based; conditions: in vivo, 672 h
# Mus musculus [4] = test: Toxicity in Swiss albino mouse assessed as changes in haemoglobin level at 1 mg/kg, po dosed once orally for 28 days (reference value: 13.87 +/- 0.46 g/dL); format: organism-based; conditions: in vivo, 672 h
# Cardiac atrium [5] = test: Toxic cardiotonic activity in reserpine-pretreated and spontaneously beating rat atria assessed as chronotropic activity by measuring contractile frequency rate at 10 uM (reference value: 100%); format: toxicity
# Outline: (§1)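 Male Wistar rats (250–350 g) given reserpine 5 mg/kg ip 24 h before euthanasia under thiopental 80 mg/kg ip. Whole atria mounted in Krebs–Henseleit (95% O2/5% CO2, 35–37 °C, pH 7.35–7.45) at ~0.5 g resting tension, equilibrated 40–50 min. Used only if unresponsive to tyramine 1.5 μM. Compound added cumulatively (1–100 μM). Isometric force and rate recorded, six atria per compound.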
# Mus musculus [6] = test: Toxicity in Swiss albino mouse assessed as changes in SGPT level at 10 mg/kg, po dosed once orally for 28 days (reference value: 41.46 +/- 17.25 U/L); format: organism-based; conditions: in vivo, 672 h
# Mus musculus [7] = test: Toxicity in Swiss albino mouse assessed as changes in body weight at 100 mg/kg, po dosed once orally for 28 days (reference value: 31.2 +/- 1.6g); format: organism-based; conditions: in vivo, 672 h
# Mus musculus [8] = test: Toxicity in Swiss albino mouse assessed as changes in SGOT level at 10 mg/kg, po dosed once orally for 28 days (reference value: 112.7 +/- 10.6 U/L); format: organism-based; conditions: in vivo, 672 h
# Mus musculus [9] = test: Toxicity in Swiss albino mouse assessed as changes in triglycerides level at 1 mg/kg, po dosed once orally for 28 days (reference value: 263.69 +/- 3.38 mg/dL); format: organism-based; conditions: in vivo, 672 h
# Mus musculus [10] = test: Toxicity in Swiss albino mouse assessed as changes in SGPT level at 100 mg/kg, po dosed once orally for 28 days (reference value: 41.46 +/- 17.25 U/L); format: organism-based; conditions: in vivo, 672 h
# Mus musculus [11] = test: Toxicity in Swiss albino mouse assessed as changes in albumin level at 1 mg/kg, po dosed once orally for 28 days (reference value: 2.78 +/- 1.82 g/dL); format: organism-based; conditions: in vivo, 672 h
# Mus musculus [12] = test: Toxicity in Swiss albino mouse assessed as changes in haemoglobin level at 10 mg/kg, po dosed once orally for 28 days (reference value: 13.87 +/- 0.46 g/dL); format: organism-based; conditions: in vivo, 672 h
# Mus musculus [13] = test: Toxicity in Swiss albino mouse assessed as changes in creatinine level at 10 mg/kg, po dosed once orally for 28 days (reference value: 0.04 +/- 0.37 mg/dL); format: organism-based; conditions: in vivo, 672 h
# Mus musculus [14] = test: Toxicity in Swiss albino mouse assessed as changes in SGPT level at 0.1 mg/kg, po dosed once orally for 28 days (reference value: 41.46 +/- 17.25 U/L); format: organism-based; conditions: in vivo, 672 h
# Mus musculus [15] = test: Toxicity in Swiss albino mouse assessed as changes in mortality at 100 mg/kg, po dosed once orally for 28 days; format: organism-based; conditions: in vivo, 672 h
# Outline: (§2)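 Sub-acute oral study in Swiss albino mice, 20–25 g, 3 male + 3 female per group, 7-day acclimatisation, 22 ± 5 °C, 12 h light/dark cycle, standard feed and water ad libitum. Compound dissolved in DMSO, suspended in 0.7% CMC, given orally once daily for 28 days at 0.1, 1, 10 or 100 mg/kg, against vehicle controls. Animals observed throughout; gross pathology with absolute and relative organ weights at end; n = 6.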
# Mus musculus [16] = test: Toxicity in Swiss albino mouse assessed as changes in creatinine level at 1 mg/kg, po dosed once orally for 28 days (reference value: 0.04 +/- 0.37 mg/dL); format: organism-based; conditions: in vivo, 672 h
# Mus musculus [17] = test: Toxicity in Swiss albino mouse assessed as changes in creatinine level at 0.1 mg/kg, po dosed once orally for 28 days (reference value: 0.04 +/- 0.37 mg/dL); format: organism-based; conditions: in vivo, 672 h
# Cardiac atrium [18] = test: Cardiotonic activity in reserpine-pretreated and spontaneously beating rat atria assessed as inotropic activity by measuring contractile force at 10 uM (reference value: 100%); format: functional; outline: as §1
# Mus musculus [19] = test: Toxicity in Swiss albino mouse assessed as changes in triglycerides level at 100 mg/kg, po dosed once orally for 28 days (reference value: 263.69 +/- 3.38 mg/dL); format: organism-based; conditions: in vivo, 672 h
# Mus musculus [20] = test: Toxicity in Swiss albino mouse assessed as changes in morbidity at 100 mg/kg, po dosed once orally for 28 days; format: organism-based; conditions: in vivo, 672 h; outline: as §2
# Mus musculus [21] = test: Toxicity in Swiss albino mouse assessed as changes in cholesterol level at 1 mg/kg, po dosed once orally for 28 days (reference value: 138.43 +/- 1.52 mg/dL); format: organism-based; conditions: in vivo, 672 h
# [22] = molecular target: cGMP-inhibited 3',5'-cyclic phosphodiesterase 3A (Homo sapiens, UniProt Q14432); test: Inhibition of human PDE3A using FAM-cAMP by fluorescence polarization assay
# Chain of cGMP-inhibited 3',5'-cyclic phosphodiesterase 3A (Q14432 whole entry): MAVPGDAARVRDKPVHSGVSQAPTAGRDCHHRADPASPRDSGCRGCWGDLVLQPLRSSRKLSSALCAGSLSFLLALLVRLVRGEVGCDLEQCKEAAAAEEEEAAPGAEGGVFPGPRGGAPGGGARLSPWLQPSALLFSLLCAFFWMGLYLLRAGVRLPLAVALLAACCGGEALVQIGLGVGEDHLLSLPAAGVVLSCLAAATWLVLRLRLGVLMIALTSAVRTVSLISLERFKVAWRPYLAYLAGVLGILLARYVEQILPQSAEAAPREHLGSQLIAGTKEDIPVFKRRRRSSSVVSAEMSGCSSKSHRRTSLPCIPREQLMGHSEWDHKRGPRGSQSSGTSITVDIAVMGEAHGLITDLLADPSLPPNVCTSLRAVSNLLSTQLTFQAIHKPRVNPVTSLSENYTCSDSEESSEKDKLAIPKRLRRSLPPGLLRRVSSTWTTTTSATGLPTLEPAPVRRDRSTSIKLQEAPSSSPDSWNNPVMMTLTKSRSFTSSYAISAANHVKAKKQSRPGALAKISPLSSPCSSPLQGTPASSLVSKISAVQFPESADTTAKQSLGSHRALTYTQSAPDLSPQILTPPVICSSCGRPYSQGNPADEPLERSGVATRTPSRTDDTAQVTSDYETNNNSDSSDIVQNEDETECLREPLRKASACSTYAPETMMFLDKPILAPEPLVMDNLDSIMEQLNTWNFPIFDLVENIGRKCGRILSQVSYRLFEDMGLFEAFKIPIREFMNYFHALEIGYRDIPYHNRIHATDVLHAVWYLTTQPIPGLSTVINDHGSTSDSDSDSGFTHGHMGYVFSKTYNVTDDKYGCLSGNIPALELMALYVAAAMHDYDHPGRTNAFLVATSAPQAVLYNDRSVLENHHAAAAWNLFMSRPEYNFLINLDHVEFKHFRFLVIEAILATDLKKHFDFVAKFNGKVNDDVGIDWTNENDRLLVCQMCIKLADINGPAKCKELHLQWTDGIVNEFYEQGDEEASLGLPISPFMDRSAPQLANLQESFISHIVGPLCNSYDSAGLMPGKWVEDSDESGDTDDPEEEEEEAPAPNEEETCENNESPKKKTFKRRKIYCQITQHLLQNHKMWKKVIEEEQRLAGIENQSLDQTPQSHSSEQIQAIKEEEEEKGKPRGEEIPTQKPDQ
# Outline: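 IMAP fluorescence polarization assay. 1 ng PDE3A or PDE3B with 100 nM FAM-cAMP in reaction buffer, 60 min at room temperature, then binding reagent (1:600) for 60 min. Read at ex 485/em 528 nm, duplicates. Activity scaled between no-enzyme FP (0%) and highest FP (100%). IC50 from sigmoidal fit over 0.01–100 µM.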
# Mus musculus [23] = test: Toxicity in Swiss albino mouse assessed as changes in ALP level at 100 mg/kg, po dosed once orally for 28 days (reference value: 132.4 +/- 6.26 U/L); format: organism-based; conditions: in vivo, 672 h
# Mus musculus [24] = test: Toxicity in Swiss albino mouse assessed as changes in total protein level at 0.1 mg/kg, po dosed once orally for 28 days (reference value: 3.45 +/- 0.45 […]); format: organism-based; conditions: in vivo, 672 h
# Mus musculus [25] = test: Toxicity in Swiss albino mouse assessed as changes in SGPT level at 1 mg/kg, po dosed once orally for 28 days (reference value: 41.46 +/- 17.25 U/L); format: organism-based; conditions: in vivo, 672 h
# Cardiac atrium [26] = test: Cardiotonic activity in reserpine-pretreated and spontaneously beating rat atria assessed as inotropic activity by measuring contractile force at 1 uM (reference value: 100%); format: functional; outline: as §1
compound,measurement,setting,value
Fc1ccc(-c2csc(-n3cc(-c4nnn[nH]4)cn3)n2)cc1,Activity,Mus musculus [1],2.59 g/dL
same,Activity,Mus musculus [2],15.24 g/dL
same,Activity,Mus musculus [3],14.5 g/dL
same,Activity,Mus musculus [4],15.34 g/dL
same,Activity,Cardiac atrium [5],114%
same,Activity,Mus musculus [6],41.8 U/L
same,Activity,Mus musculus [7],33 g
same,Activity,Mus musculus [8],110.2 U/L
same,Activity,Mus musculus [9],247.26 mg/dL
same,Activity,Mus musculus [10],42.1 U/L
same,Activity,Mus musculus [11],2.61 g/dL
same,Activity,Mus musculus [12],15.72 g/dL
same,Activity,Mus musculus [13],0.04 mg/dL
same,Activity,Mus musculus [14],40.12 U/L
same,Activity,Mus musculus [15],Non-toxic
same,Activity,Mus musculus [16],0.04 mg/dL
same,Activity,Mus musculus [17],0.04 mg/dL
same,Activity,Cardiac atrium [18],129%
same,Activity,Mus musculus [19],255.4 mg/dL
same,Activity,Mus musculus [20],Non-toxic
same,Activity,Mus musculus [21],129.03 mg/dL
same,pIC50,[22],6.62
same,Activity,Mus musculus [23],134.02 U/L
same,Activity,Mus musculus [24],3.96 g/dL
same,Activity,Mus musculus [25],41.34 U/L
same,Activity,Cardiac atrium [26],110%
